Measured values published in ChEMBL document CHEMBL3098117, “Identification and optimization of an aminoalcohol-carbazole series with antimalarial properties” (ACS Med Chem Lett, 2013).
Calls of active or inactive are those of the source. The calls are words filed in the database; no cut-off is given here.

How the values were obtained:
[1] = tested on: Plasmodium falciparum; experiment: Antimalarial activity against Plasmodium falciparum K1 infected in human RBC after 72 hrs by hypoxanthine incorporation assay in presence of serum albumin; assay type: functional, organism-based; conditions: for IC50: K1, 72 h
Summary of the method: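 Mixture of drug, human red blood cells and P. falciparum incubated 3 days (72 h) with serum albumin present; growth read as hypoxanthine incorporation.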

[2] = tested on: Plasmodium falciparum; experiment: Antimalarial activity against chloroquine-resistant Plasmodium falciparum K1 infected in human RBC; assay type: functional, organism-based
Summary of the method: (§1)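 P. falciparum cultured with test drug in human red blood cells for 3 days. Growth read out as hypoxanthine incorporation.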

[3] = target: T1, Cytochrome P450 1A2 (Homo sapiens, UniProt P05177); experiment: Inhibition of human recombinant CYP1A2 expressed in baculovirus-infected insect cells preincubated for 15 mins followed by substrate addition measured after 30 mins by luminescence assay; assay type: ADME; conditions: recombinant enzyme, 0.5 h
T1 sequence (P05177 whole entry): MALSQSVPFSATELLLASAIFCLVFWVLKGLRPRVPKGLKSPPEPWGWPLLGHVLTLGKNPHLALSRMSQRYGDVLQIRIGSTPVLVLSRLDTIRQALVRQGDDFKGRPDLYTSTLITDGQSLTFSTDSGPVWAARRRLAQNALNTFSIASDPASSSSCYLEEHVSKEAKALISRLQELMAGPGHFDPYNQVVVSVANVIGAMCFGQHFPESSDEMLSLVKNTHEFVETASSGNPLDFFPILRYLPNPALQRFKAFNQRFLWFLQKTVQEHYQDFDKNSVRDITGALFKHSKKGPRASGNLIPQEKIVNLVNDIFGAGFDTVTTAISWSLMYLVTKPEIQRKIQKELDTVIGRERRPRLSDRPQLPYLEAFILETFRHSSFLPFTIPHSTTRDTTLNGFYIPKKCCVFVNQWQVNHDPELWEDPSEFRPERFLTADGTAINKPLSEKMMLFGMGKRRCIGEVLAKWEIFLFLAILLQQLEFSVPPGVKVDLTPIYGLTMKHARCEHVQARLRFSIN

[4] = target: Cytochrome P450 2C19 (Homo sapiens, UniProt P33261); experiment: Inhibition of human recombinant CYP2C19 expressed in baculovirus-infected insect cells preincubated for 15 mins followed by substrate addition measured after 30 mins by luminescence assay; assay type: ADME; conditions: recombinant enzyme, 0.5 h
Sequence of Cytochrome P450 2C19 (P33261 whole entry): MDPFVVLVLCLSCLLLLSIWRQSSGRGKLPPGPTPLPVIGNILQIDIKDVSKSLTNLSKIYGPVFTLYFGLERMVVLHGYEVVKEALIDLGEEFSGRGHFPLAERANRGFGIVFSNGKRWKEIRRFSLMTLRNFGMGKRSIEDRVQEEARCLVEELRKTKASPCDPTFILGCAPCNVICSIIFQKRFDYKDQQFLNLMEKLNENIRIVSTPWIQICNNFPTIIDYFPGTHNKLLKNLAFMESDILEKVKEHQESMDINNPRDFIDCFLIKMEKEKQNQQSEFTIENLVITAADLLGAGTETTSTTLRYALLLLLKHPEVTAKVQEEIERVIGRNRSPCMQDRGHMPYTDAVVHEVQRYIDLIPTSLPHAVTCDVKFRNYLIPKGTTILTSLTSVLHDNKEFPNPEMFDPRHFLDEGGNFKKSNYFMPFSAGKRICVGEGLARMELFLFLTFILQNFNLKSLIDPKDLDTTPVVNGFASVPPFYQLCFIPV

[5] = target: T2, Cytochrome P450 2C8 (Homo sapiens, UniProt P10632); experiment: Inhibition of human recombinant CYP2C8 expressed in baculovirus-infected insect cells preincubated for 15 mins followed by substrate addition measured after 30 mins by luminescence assay; assay type: ADME; conditions: recombinant enzyme, 0.5 h
T2 sequence (P10632 whole entry): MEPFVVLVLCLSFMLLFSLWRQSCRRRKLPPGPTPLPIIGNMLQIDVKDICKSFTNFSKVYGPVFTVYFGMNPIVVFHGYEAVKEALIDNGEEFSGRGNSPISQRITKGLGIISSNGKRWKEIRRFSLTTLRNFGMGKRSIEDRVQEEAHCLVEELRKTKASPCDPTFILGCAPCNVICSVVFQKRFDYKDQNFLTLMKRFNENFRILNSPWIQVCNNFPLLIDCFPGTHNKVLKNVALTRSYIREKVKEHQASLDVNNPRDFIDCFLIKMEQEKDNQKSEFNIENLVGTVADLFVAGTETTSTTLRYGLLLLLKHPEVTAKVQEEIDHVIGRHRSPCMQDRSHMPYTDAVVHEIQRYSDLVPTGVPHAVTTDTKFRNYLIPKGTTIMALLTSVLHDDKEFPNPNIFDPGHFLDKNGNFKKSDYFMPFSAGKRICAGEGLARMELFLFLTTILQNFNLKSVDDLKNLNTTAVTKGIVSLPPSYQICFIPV

[6] = target: Cytochrome P450 2C9 (Homo sapiens, UniProt P11712); experiment: Inhibition of human recombinant CYP2C9 expressed in baculovirus-infected insect cells preincubated for 15 mins followed by substrate addition measured after 30 mins by luminescence assay; assay type: ADME; conditions: recombinant enzyme, 0.5 h
Sequence of Cytochrome P450 2C9 (P11712 whole entry): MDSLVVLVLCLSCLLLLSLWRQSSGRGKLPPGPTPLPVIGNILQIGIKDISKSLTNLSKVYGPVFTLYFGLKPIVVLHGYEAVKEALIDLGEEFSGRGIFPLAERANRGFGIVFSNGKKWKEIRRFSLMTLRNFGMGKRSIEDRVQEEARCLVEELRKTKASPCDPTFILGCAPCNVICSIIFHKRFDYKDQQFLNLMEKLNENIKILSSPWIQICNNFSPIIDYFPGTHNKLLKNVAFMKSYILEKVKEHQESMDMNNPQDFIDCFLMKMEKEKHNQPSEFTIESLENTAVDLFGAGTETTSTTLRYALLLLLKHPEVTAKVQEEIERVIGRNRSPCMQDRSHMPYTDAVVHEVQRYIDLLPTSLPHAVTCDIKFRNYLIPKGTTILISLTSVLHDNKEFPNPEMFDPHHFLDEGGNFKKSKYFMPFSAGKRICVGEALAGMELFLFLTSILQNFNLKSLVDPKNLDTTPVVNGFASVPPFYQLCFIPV

[7] = target: Cytochrome P450 3A4 (Homo sapiens, UniProt P08684); experiment: Inhibition of human recombinant CYP3A4 expressed in baculovirus-infected insect cells preincubated for 15 mins followed by substrate addition measured after 30 mins by luminescence assay; assay type: ADME; conditions: recombinant enzyme, 0.5 h
Sequence of Cytochrome P450 3A4 (P08684 whole entry): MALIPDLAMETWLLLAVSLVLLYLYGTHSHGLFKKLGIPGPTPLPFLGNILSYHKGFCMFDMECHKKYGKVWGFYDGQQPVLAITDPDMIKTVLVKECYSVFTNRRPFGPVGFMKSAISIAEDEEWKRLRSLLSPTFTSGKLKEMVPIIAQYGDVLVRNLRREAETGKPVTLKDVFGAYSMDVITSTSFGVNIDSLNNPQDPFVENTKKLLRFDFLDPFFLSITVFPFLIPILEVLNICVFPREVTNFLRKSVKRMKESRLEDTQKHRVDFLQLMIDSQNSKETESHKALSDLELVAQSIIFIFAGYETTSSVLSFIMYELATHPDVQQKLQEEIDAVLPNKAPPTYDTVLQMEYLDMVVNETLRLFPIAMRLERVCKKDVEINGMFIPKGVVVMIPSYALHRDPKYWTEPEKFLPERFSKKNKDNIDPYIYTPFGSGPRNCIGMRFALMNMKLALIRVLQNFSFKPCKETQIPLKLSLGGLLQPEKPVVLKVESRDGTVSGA

[8] = target: Cytochrome P450 2D6 (Homo sapiens, UniProt P10635); experiment: Inhibition of human recombinant CYP2D6 expressed in baculovirus-infected insect cells preincubated for 15 mins followed by substrate addition measured after 30 mins by luminescence assay; assay type: ADME; conditions: recombinant enzyme, 0.5 h
Sequence of Cytochrome P450 2D6 (P10635 whole entry): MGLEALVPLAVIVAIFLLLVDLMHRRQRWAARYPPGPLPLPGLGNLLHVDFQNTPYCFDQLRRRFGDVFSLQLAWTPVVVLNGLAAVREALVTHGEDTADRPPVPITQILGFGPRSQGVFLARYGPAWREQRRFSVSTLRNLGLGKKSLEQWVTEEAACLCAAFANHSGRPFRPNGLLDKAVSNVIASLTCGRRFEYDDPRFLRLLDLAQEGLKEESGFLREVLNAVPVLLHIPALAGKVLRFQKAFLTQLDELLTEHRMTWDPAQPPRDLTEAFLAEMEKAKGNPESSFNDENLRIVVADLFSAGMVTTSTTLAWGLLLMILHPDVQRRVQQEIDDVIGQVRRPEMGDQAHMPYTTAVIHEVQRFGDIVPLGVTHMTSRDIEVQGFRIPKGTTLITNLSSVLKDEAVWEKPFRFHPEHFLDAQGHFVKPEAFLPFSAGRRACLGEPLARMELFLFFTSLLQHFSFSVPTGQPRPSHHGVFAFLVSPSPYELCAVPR

[9] = target: T3, Cytochrome P450 2B6 (Homo sapiens, UniProt P20813); experiment: Inhibition of human recombinant CYP2B6 expressed in baculovirus-infected insect cells preincubated for 15 mins followed by substrate addition measured after 30 mins by luminescence assay; assay type: ADME; conditions: recombinant enzyme, 0.5 h
T3 sequence (P20813 whole entry): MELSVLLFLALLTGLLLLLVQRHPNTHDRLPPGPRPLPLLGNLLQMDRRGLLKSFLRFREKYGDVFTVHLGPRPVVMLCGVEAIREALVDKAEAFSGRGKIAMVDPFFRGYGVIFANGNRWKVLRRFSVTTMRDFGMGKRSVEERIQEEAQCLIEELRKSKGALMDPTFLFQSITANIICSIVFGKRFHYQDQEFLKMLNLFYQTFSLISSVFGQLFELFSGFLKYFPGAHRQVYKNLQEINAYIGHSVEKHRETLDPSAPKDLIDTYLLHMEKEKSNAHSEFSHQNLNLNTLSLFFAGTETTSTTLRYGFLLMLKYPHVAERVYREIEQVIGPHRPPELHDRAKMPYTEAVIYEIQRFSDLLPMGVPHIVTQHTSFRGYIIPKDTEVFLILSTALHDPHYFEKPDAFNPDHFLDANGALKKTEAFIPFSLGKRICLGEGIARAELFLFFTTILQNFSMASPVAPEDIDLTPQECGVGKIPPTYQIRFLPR

[10] = target: Voltage-gated inwardly rectifying potassium channel KCNH2 (Homo sapiens, UniProt Q12809); experiment: Inhibition of human ERG expressed in CHO cells; assay type: cell-based
Sequence of Voltage-gated inwardly rectifying potassium channel KCNH2 (Q12809 whole entry): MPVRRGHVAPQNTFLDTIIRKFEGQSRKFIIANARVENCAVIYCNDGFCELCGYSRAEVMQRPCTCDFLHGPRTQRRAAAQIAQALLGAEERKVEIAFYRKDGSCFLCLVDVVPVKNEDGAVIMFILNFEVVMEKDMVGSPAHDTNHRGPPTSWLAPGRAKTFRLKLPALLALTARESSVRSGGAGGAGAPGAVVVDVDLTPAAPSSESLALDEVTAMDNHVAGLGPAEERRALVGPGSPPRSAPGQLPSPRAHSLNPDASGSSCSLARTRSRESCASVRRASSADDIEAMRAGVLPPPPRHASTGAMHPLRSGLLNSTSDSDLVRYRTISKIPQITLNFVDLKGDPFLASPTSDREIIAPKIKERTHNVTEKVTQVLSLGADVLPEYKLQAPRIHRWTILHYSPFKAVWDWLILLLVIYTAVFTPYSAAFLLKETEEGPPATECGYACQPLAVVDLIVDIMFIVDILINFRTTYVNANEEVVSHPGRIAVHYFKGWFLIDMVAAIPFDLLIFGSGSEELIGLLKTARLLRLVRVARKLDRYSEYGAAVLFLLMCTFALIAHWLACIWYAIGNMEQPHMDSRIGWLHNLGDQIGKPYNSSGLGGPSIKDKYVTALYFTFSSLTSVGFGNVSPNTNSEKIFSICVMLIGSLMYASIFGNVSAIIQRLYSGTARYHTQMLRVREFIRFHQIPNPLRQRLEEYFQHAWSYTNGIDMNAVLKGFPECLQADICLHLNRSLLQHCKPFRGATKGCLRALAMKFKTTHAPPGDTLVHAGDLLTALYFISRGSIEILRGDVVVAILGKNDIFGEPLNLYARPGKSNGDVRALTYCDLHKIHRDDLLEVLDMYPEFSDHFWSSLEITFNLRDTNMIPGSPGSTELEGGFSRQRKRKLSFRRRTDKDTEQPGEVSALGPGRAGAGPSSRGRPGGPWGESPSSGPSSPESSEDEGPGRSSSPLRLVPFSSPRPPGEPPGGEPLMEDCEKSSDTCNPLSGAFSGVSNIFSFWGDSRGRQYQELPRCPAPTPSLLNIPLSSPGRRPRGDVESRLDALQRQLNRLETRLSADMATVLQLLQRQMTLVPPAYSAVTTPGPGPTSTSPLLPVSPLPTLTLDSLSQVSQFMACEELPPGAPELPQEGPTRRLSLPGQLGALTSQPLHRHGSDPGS

[11] = tested on: Plasmodium falciparum; experiment: Antimalarial activity against chloroquine, pyrimethamine, cycloguanil-resistant Plasmodium falciparum 7G8; assay type: functional, organism-based
[12] = Volume of distribution at steady state in NMRI mouse at 1 mg/kg, iv by LC-MS/MS analysis; assay type: ADME, organism-based; design: dose 1 mg/kg, route intravenous; conditions: in vivo, read-out: Vdss
[13] = tested on: Plasmodium falciparum; experiment: Antimalarial activity against mefloquine-resistant Plasmodium falciparum TM91C235; assay type: functional, organism-based
[14] = tested on: Plasmodium falciparum; experiment: Antimalarial activity against chloroquine, pyrimethamine, sulfadoxine and quinine-resistant Plasmodium falciparum W2; assay type: functional, organism-based
[15] = tested on: Plasmodium falciparum; experiment: Antimalarial activity against drug-sensitive Plasmodium falciparum NF54; assay type: functional, organism-based
[16] = tested on: Plasmodium falciparum; experiment: Antimalarial activity against chloroquine, pyrimethamine, sulfadoxine, quinine and mefloquine-sensitive Plasmodium falciparum D6; assay type: functional, organism-based
[17] = Cmax in NMRI mouse at 1 mg/kg, iv and 5 mg/kg, po by LC-MS/MS analysis; assay type: ADME, organism-based; conditions: in vivo
[18] = tested on: Plasmodium falciparum; experiment: Antimalarial activity against chloroquine, pyrimethamine, quinine-resistant Plasmodium falciparum V1S; assay type: functional; conditions: VS/1
[19] = Terminal half life in NMRI mouse at 5 mg/kg, po by LC-MS/MS analysis; assay type: ADME, organism-based; design: dose 5 mg/kg, route oral; conditions: in vivo, read-out: beta t1/2 (converted)
[20] = tested on: Plasmodium berghei; experiment: Antimalarial activity against Plasmodium berghei ANKA expressing GFP infected in NMRI mouse assessed as mean survival days at 100 mg/kg/day, po qd for 4 days measured at 24 hrs after last dose; assay type: functional
Summary of the method: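 P. berghei-infected mice dosed orally once daily on days 0–3, starting 4 h postinfection, in groups of 3, 10, 30 and 100 mg/kg/day. Red blood cell parasitemia and plasma exposure measured on day 4, 24 h after the last dose. Mean survival days then monitored over 26 further days.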

[21] = Oral bioavailability in NMRI mouse at 5 mg/kg by LC-MS/MS analysis; assay type: ADME, organism-based; conditions: in vivo
[22] = tested on: Plasmodium berghei; experiment: Antimalarial activity against Plasmodium berghei ANKA expressing GFP infected in NMRI mouse assessed as reduction in parasitemia at 100 mg/kg/day, po qd for 4 days measured at 24 hrs after last dose relative to control; assay type: functional; design: scale not given: the % may be the effect or the level left
Summary of the method: (§2)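 P. berghei-infected mice dosed orally once daily on days 0–3, first dose 4 h postinfection, at 3, 10, 30 and 100 mg/kg/day. Red blood cell parasitemia and plasma exposure measured on day 4, 24 h after last dose; ED50 derived from dose-response; survival then monitored for 26 further days as mean survival days.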

[23] = tested on: Plasmodium falciparum; experiment: Antimalarial activity against chloroquine and pyrimethamine-resistant Plasmodium falciparum K1; assay type: functional, organism-based; summary of the method: as §1
[24] = tested on: Plasmodium berghei; experiment: Antimalarial activity against Plasmodium berghei ANKA expressing GFP infected in po dosed NMRI mouse assessed as reduction in parasitemia administered qd for 4 days measured at 24 hrs after last dose; assay type: functional; summary of the method: as §2
[25] = AUC in NMRI mouse at 1 mg/kg, iv and 5 mg/kg, po by LC-MS/MS analysis; assay type: ADME, organism-based; conditions: plasma

For `O=C(CN1CCN(CC2CCCCC2)CC1)Cn1c2ccc(Cl)cc2c2cc(Cl)ccc21`, the IC50 [1] was 448 nM.
With `OC(CN1CCN(Cc2ccccc2)CC1)Cn1c2ccc(Br)cc2c2cc(Br)ccc21` (stereo not given) the IC50 [1] was 27 nM.
For `C[C@@H]1CC[C@H]2[C@@H](C)C(=O)O[C@@H]3O[C@@]4(C)CC[C@@H]1[C@]32OO4` [ARTEMISININ], the IC50 [2] was 5.4 nM.
For `O[C@H](CNC1CCCCC1)Cn1c2ccc(Br)cc2c2cc(Br)ccc21`, the “inhibition (INH)” value [3] was “Active”, the “inhibition (INH)” value [4] was “Active” and the “inhibition (INH)” value [5] was “Active”. The “inhibition (INH)” value [6] was “Active”, the “inhibition (INH)” value [7] was “Active” and the “inhibition (INH)” value [8] was “Active”. For the same molecule, the “inhibition (INH)” value [9] was “Active”, the “inhibition (INH)” value [10] was “Active” and the Activity [1] was “Active”.
For `OC(CN1CCN(CC2CCCCC2)CC1)Cn1c2ccc(Cl)cc2c2cc(Cl)ccc21` (stereo not given), the Activity [11] was “Active”, the Vd [12] was 15 L/kg and the Activity [13] was “Active”. The Activity [14] was “Active”, the Activity [15] was “Active” and the Activity [16] was “Active”. The Cmax [17] was 135 ng/mL, the Activity [18] was “Active” and the half-life [19] was 8 h. The Activity [20] was “Active”, the bioavailability [21] was 50% and the IC50 [1] was 16 nM. For the same molecule, the Activity [22] was 99.93%, the Activity [23] was “Active” and the Activity [24] was “Dose dependent effect”. For the same molecule, the ED50 [24] was 34.5 mg/kg/day and the AUC [25] was 1580 ng·h/mL.
`OC(CN1CCN(Cc2ccccc2)CC1)Cn1c2ccccc2c2cc(Cl)ccc21` (stereo not given) showed an IC50 [1] of 165 nM.
For `O[C@@H](CNC1CCCCC1)Cn1c2ccc(Br)cc2c2cc(Br)ccc21`, the “inhibition (INH)” value [3] was “Active”, the “inhibition (INH)” value [4] was “Active” and the “inhibition (INH)” value [5] was “Active”. For the same molecule, the “inhibition (INH)” value [6] was “Active”, the “inhibition (INH)” value [7] was “Active” and the “inhibition (INH)” value [8] was “Active”. The “inhibition (INH)” value [9] was “Active”, the “inhibition (INH)” value [10] was “Active” and the Activity [1] was “Active”.
In the case of `COC(CN1CCN(Cc2ccccc2)CC1)Cn1c2ccccc2c2ccccc21` (stereo not given), the IC50 [1] is reported as 3310 nM.
With `Clc1ccc2c(c1)c1cc(Cl)ccc1n2CCCN1CCN(CC2CCCCC2)CC1` the IC50 [1] was 707 nM.
With `CC12CCC(CN(CC(O)Cn3c4ccc(Cl)cc4c4cc(Cl)ccc43)C1)C2(C)C` (stereo not given) the IC50 [2] was 57 nM.
With `O=C1CN(Cc2ccccc2)CCN1CC(O)Cn1c2ccc(Cl)cc2c2cc(Cl)ccc21` (stereo not given) the IC50 [1] was 344 nM.
Work on `OC(CN1CCN(Cc2ccccc2)CC1)Cn1c2ccccc2c2ccccc21` (stereo not given) yielded an IC50 [1] of 275 nM.
Work on `FC(CN1CCN(CC2CCCCC2)CC1)Cn1c2ccc(Br)cc2c2cc(Br)ccc21` (stereo not given) yielded an IC50 [1] of 106 nM.
